In publication PMC7993319 (Clinical and Translational Science, 2020):
Where two headings read alike, the source gives them in different places.

Experiments:
[1] = cited from earlier work
ALK = settings: lactam metabolite, two diastereoisomers; cited from earlier work
[2] = Safety monitoring in the trial; type: in vivo, human (patient with ALK‐positive NSCLC)
Method in brief: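 Safety was monitored by physical examination and laboratory tests on days 1 and 15, with safety visits on days 8 and 29. Triplicate 12-lead recordings were taken predose on day 1 (before the oral CYP3A inhibitor, 150 mg q.d. from day 2) and on days 8 and 15 of co-treatment with the ALK inhibitor. QT was corrected by Fridericia.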

[3] = type: in vivo, human (patients with ALK‐positive NSCLC); settings: for Crizotinib Cmin,ss: enrolled patient; for AUC(0-t): human, oral, Crizotinib AUC0–12, enrolled patient
Method in brief: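 Patients on standard oral ALK inhibitor (250 mg b.i.d., ≥14 days) with trough <310 ng/mL got oral CYP3A inhibitor 150 mg q.d. from day 2 for 14 days. Plasma sampled predose and 0.5–12 h (11 points) on days 1 and 15, plus trough on day 8. LC-MS/MS with ether extraction, isotope-labelled internal standard, 1–5,000 ng/mL. AUC0–12 by noncompartmental analysis.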

NSCLC = settings: cited from earlier work
[4] = co‐administration of CYP3A‐inducing rifampin; cited from earlier work

CCc1cc2c(cc1N1CCC(NCCO)CC1)C(C)(C)c1[nH]c3cc(C#N)ccc3c1C2=O [M4]
Activity of metabolite relative to alectinib [1]: equipotently active

C[C@@H](Oc1cc(-c2cnn(C3CCNC(=O)C3)c2)cnc1N)c1c(Cl)ccc(F)c1Cl (some centres unmarked) [PF‐06260182]
ALK‐inhibiting activity (ALK): 4–8%

CCc1cc2c(cc1N1CCC(N3CCOCC3)CC1)C(C)(C)c1[nH]c3cc(C#N)ccc3c1C2=O [alectinib]
Increase of combined AUC of alectinib and the M4 metabolite ([1]; administration of the CYP3A inhibitor posaconazole): 36%
CYP3A contribution to clearance ([1]; alectinib): 40–50%

CC(C)c1nc(CN(C)C(=O)N[C@@H](CCN2CCOCC2)C(=O)N[C@H](CC[C@H](Cc2ccccc2)NC(=O)OCc2cncs2)Cc2ccccc2)cs1 [cobicistat]
QTcF ([2]; day 8 of cobicistat treatment, with crizotinib): 410 ms
Heart rate ([2]; day 15, crizotinib plus cobicistat): 54 bpm
QTcF ([2]; day 15 of cobicistat treatment, with crizotinib): 413 ms
Safety signals / adverse events ([2]; single patient, crizotinib 250 mg b.i.d. plus cobicistat 150 mg q.d. for 14 days): No safety signals occurred
Laboratory changes ([2]; single patient, crizotinib plus cobicistat): no significant laboratory changes except a grade I increase in transaminases

C[C@@H](Oc1cc(-c2cnn(C3CCNCC3)c2)cnc1N)c1c(Cl)ccc(F)c1Cl [crizotinib]
Mean crizotinib Cmin,ss at screening ([3]; 7 screened patients, oral crizotinib 250 mg b.i.d., steady state, plasma): 279 ± 77 ng/mL
AUC0–12 ratio ([3]; crizotinib with cobicistat (14 days) vs baseline): 1.78
Crizotinib Cmin,ss ([3]; day 1, before cobicistat, crizotinib 250 mg b.i.d.): 158 ng/mL
Crizotinib Cmin,ss ([3]; day 8, with oral cobicistat 150 mg q.d.): 308 ng/mL
AUC(0-t) ([3]; plasma, after 14 days of cobicistat treatment): 3920 ng·h/mL
AUC(0-t) ([3]; plasma, baseline (before cobicistat), steady state): 2210 ng·h/mL
Underexposed patients (Cmin,ss < 310 ng/mL) ([3]; unselected NSCLC population screened (5 of 7 patients)): 71%
Increase of crizotinib AUC0–12 ([3]; with cobicistat for 14 days vs before cobicistat): 78%
QTcF ([2]; before cobicistat treatment, on crizotinib, triplicate ECG): 394 ms
Heart rate ([2]; day 1, before cobicistat, on crizotinib): 56 bpm
Hazard ratio (progression-free survival model) (NSCLC; lowest quartile vs. the combined upper three quartiles, 90% confidence interval: 1.62–6.36): 3.2
ORR (NSCLC; quartile with the highest Cmin,ss): 60–75%
ORR (NSCLC; quartile with the lowest Cmin,ss (< 310 ng/mL)): 24–47%
Decrease of crizotinib AUC [4]: 72%
